The source of these data is ChEMBL document CHEMBL1154122, “A comprehensive study of Sansalvamide A derivatives: The structure-activity relationships of 78 derivatives in two pancreatic cancer cell lines” (2009).

Square brackets hold non-standard residues; d marks the D form. Peptide text beside a SMILES is read from it. * marks the point of attachment. dNMeF = CN[C@H](Cc1ccccc1)C(=O)O; Tic = O=C(O)[C@@H]1Cc2ccccc2CN1; NMeL = CN[C@@H](CC(C)C)C(=O)O; dNMeL = CN[C@H](CC(C)C)C(=O)O; dNMeV = CN[C@@H](C(=O)O)C(C)C; NMeV = CN[C@H](C(=O)O)C(C)C; dAbu = CC[C@@H](N)C(=O)O; Cbz = O=C(OCc1ccccc1)*; Bn = c1ccc(C*)cc1; Sar = CNCC(=O)O

A short description of experiment [1]: Cytotoxicity against human PL45 cells after 56 hrs by [3H]thymidine uptake assay. The class given is functional. The method, boiled down: (§1)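 Cells seeded at 2000–2500/well in DMEM with L-glutamine, 10% FBS and 1% penicillin-streptomycin. […] After 56 h, 3H-thymidine was added for 16 h more (72 h total), then cells were harvested and counted (CPM). Inhibition = 1 − CPM treated/DMSO; IC50 taken from curves, mean and SEM.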

In the next experiment the test system is BXPC-3. In words: Cytotoxicity against human BxPC3 cells after 56 hrs by [3H]thymidine uptake assay. The class given is functional. The method, boiled down: as §1

In the case of `CC(C)C[C@@H]1NC(=O)[C@H](CC(C)C)N(C)C(=O)[C@H](Cc2ccccc2)NC(=O)[C@H](CC(C)C)N(C)C(=O)[C@H](C(C)C)NC1=O`, the “growth inhibition (GI)” value in experiment [1] is 38%; in the experiment on BXPC-3 it was 9%.

For `CC(C)C[C@H]1NC(=O)[C@@H](Cc2ccccc2)NC(=O)[C@@H](CC(C)C)NC(=O)[C@@H](C(C)C)NC(=O)[C@@H](CC(C)C)NC1=O`, the “growth inhibition (GI)” value in experiment [1] amounted to 17%; in the experiment on BXPC-3 it was 30%.

Take `CC(C)C[C@@H]1C(=O)N[C@H](CC(C)C)C(=O)N[C@H](C(C)C)C(=O)N[C@H](CC(C)C)C(=O)N[C@H](Cc2ccccc2)C(=O)N1C`: the “growth inhibition (GI)” value in experiment [1] is reported as 43%; with BXPC-3 it was 33%.

In the case of `CC(C)C[C@H]1NC(=O)[C@@H](Cc2ccccc2)NC(=O)[C@@H](CC(C)C)NC(=O)[C@@H](C(C)C)N(C)C(=O)[C@@H](CC(C)C)NC1=O`, the “growth inhibition (GI)” value in experiment [1] is on record as 6%; in the experiment with BXPC-3 it was 31%.

As to `CC(C)C[C@@H]1C(=O)N[C@H](CC(C)C)C(=O)N[C@H](C(C)C)C(=O)N(C)[C@H](CC(C)C)C(=O)N[C@H](Cc2ccccc2)C(=O)N1C`, the “growth inhibition (GI)” value was found to be 6% in experiment [1] and 33% with BXPC-3.

As to `CC(C)C[C@@H]1NC(=O)[C@H](C)NC(=O)[C@H](CC(C)C)NC(=O)[C@H](CC(C)C)NC(=O)[C@H](Cc2ccccc2)NC1=O` (cyclo(ALFLL)), the “growth inhibition (GI)” value was found to be 18% in experiment [1] and 20% in the experiment with BXPC-3.

For `CC(C)C[C@@H]1NC(=O)[C@H](Cc2ccccc2)NC(=O)[C@H](CC(C)C)NC(=O)[C@H](C(C)C)NC(=O)[C@H](CCCCNC(=O)OCc2ccccc2)NC1=O` (cyclo(FLK(Cbz)VL)), the “growth inhibition (GI)” value in experiment [1] came to 0%; with BXPC-3, 8%.

On to `CC(C)C[C@@H]1NC(=O)[C@H](Cc2ccccc2)NC(=O)[C@@H](Cc2ccccc2)N(C)C(=O)[C@H](C(C)C)NC(=O)[C@H](CCCCNC(=O)OCc2ccccc2)NC1=O` (cyclo(FLK(Cbz)V[dNMeF])), for which the “growth inhibition (GI)” value in experiment [1] was 44%; with BXPC-3, 0%.

Consider `CC(C)C[C@@H]1NC(=O)[C@H](Cc2ccccc2)NC(=O)[C@H](CC(C)C)NC(=O)[C@@H](C(C)C)NC(=O)[C@H](CCCCNC(=O)OCc2ccccc2)NC1=O` (cyclo(FLK(Cbz)[dV]L)), for which the “growth inhibition (GI)” value was determined as 0% in experiment [1] and 29% in the experiment on BXPC-3.

`CC(C)C[C@@H]1NC(=O)[C@H](Cc2ccccc2)NC(=O)[C@H](CC(C)C)NC(=O)[C@H](C(C)C)NC(=O)[C@H](CCCCN)NC1=O` (cyclo(FLKVL)): the “growth inhibition (GI)” value in experiment [1] stood at 0%; in the experiment on BXPC-3, 8%.

In the case of `CC(C)C[C@@H]1NC(=O)[C@H](Cc2ccccc2)NC(=O)[C@@H](Cc2ccccc2)N(C)C(=O)[C@H](C(C)C)NC(=O)[C@H](CCCCN)NC1=O` (cyclo(FLKV[dNMeF])), the “growth inhibition (GI)” value in experiment [1] turned out to be 26%; in the experiment with BXPC-3 it was 30%.

On to `CC(C)C[C@@H]1NC(=O)[C@H](Cc2ccccc2)NC(=O)[C@H](CC(C)C)NC(=O)[C@@H](C(C)C)NC(=O)[C@H](CCCCN)NC1=O` (cyclo(FLK[dV]L)), for which the “growth inhibition (GI)” value came to 23% in experiment [1] and 24% with BXPC-3.

With `CC(C)C[C@@H]1NC(=O)[C@H](Cc2ccccc2)NC(=O)[C@H](CC(C)C)N(C)C(=O)[C@H](C(C)C)NC(=O)[C@H](CC(C)C)NC1=O` (cyclo(FLLV[NMeL])), the “growth inhibition (GI)” value (in experiment [1]; in the experiment on BXPC-3) was 0% in each case.

As to `CC(C)C[C@@H]1NC(=O)[C@H](Cc2ccccc2)NC(=O)[C@@H](CC(C)C)N(C)C(=O)[C@H](C(C)C)NC(=O)[C@H](CC(C)C)NC1=O` (cyclo(FLLV[dNMeL])), the “growth inhibition (GI)” value turned out to be 5% in experiment [1] and 2% in the experiment on BXPC-3.

For the molecule `CC(C)C[C@@H]1NC(=O)[C@H](Cc2ccccc2)NC(=O)[C@@H](CO)NC(=O)[C@H](C(C)C)NC(=O)[C@H](CC(C)C)NC1=O` (cyclo(FLLV[dS])), the results for the “growth inhibition (GI)” value (in experiment [1]; in the experiment with BXPC-3) were 32% and 25%, respectively.

On to `CC[C@H]1NC(=O)[C@H](CC(C)C)NC(=O)[C@H](CC(C)C)NC(=O)[C@H](Cc2ccccc2)NC(=O)[C@H](CC(C)C)NC1=O` (cyclo(FLL[dAbu]L)), for which the “growth inhibition (GI)” value in experiment [1] stood at 12%; in the experiment on BXPC-3 it was 17%.

In the case of `CC(C)C[C@@H]1NC(=O)[C@H](Cc2ccccc2)NC(=O)[C@H](CC(C)C)NC(=O)[C@@H](Cc2ccccc2)NC(=O)[C@H](CC(C)C)NC1=O` (cyclo(FLL[dF]L)), the “growth inhibition (GI)” value in experiment [1] came out at 33%; in the experiment on BXPC-3, 8%.

Turning to `CC(C)C[C@@H]1NC(=O)[C@H](Cc2ccccc2)NC(=O)[C@@H](CC(C)C)N(C)C(=O)[C@@H](C(C)C)N(C)C(=O)[C@H](CC(C)C)NC1=O` (cyclo(FLL[dNMeV][dNMeL])), the “growth inhibition (GI)” value in experiment [1] is given as 22%; with BXPC-3 it was 0%.

On to `CC(C)C[C@@H]1NC(=O)[C@H](Cc2ccccc2)NC(=O)[C@H](CC(C)C)NC(=O)[C@@H](CO)NC(=O)[C@H](CC(C)C)NC1=O` (cyclo(FLL[dS]L)), for which the figures for the “growth inhibition (GI)” value (in experiment [1]; with BXPC-3) were 25% and 22%, respectively.

Regarding `CC(C)C[C@@H]1NC(=O)[C@H](C(C)C)NC(=O)[C@H](CC(C)C)N(C)C(=O)[C@H](CC(C)C)NC(=O)[C@H](Cc2ccccc2)NC1=O` (cyclo(FL[NMeL]VL)), the “growth inhibition (GI)” value in experiment [1] amounted to 23%; in the experiment with BXPC-3 it was 52%.

Consider `CC(C)[C@@H]1NC(=O)[C@H](Cc2ccccc2)NC(=O)[C@@H](COCc2ccccc2)NC(=O)[C@H](C(C)C)NC(=O)[C@H](C(C)C)NC1=O` (cyclo(FVVV[dS](Bn))), for which the results for the “growth inhibition (GI)” value (in experiment [1]; with BXPC-3) were 28% and 17%, respectively.

For the molecule `CC(C)[C@@H]1NC(=O)[C@H](Cc2ccccc2)NC(=O)[C@@H](CO)NC(=O)[C@H](C(C)C)NC(=O)[C@H](C(C)C)NC1=O` (cyclo(FVVV[dS])), the “growth inhibition (GI)” value in experiment [1] is on record as 7%; with BXPC-3, 13%.

In the case of `CC[C@H]1NC(=O)[C@H](C(C)C)NC(=O)[C@H](C(C)C)NC(=O)[C@H](Cc2ccccc2)NC(=O)[C@H](C(C)C)NC1=O` (cyclo(FVV[dAbu]V)), the “growth inhibition (GI)” value in experiment [1] turned out to be 32%; in the experiment on BXPC-3 it was 26%.

`CC(C)[C@@H]1NC(=O)[C@H](Cc2ccccc2)NC(=O)[C@H](C(C)C)NC(=O)[C@@H](COCc2ccccc2)NC(=O)[C@H](C(C)C)NC1=O` (cyclo(FVV[dS](Bn)V)): the “growth inhibition (GI)” value in experiment [1] came to 0%; in the experiment with BXPC-3, 15%.

Take `CC(C)[C@@H]1NC(=O)[C@H](Cc2ccccc2)NC(=O)[C@H](C(C)C)NC(=O)[C@@H](CO)NC(=O)[C@H](C(C)C)NC1=O` (cyclo(FVV[dS]V)): the “growth inhibition (GI)” value was determined as 18% in experiment [1] and 20% in the experiment with BXPC-3.

With `CC(C)[C@@H]1NC(=O)[C@H](Cc2ccccc2)NC(=O)[C@H](C(C)C)NC(=O)[C@@H](C(C)C)NC(=O)[C@H](C(C)C)NC1=O` (cyclo(FVV[dV]V)), the “growth inhibition (GI)” value in experiment [1] was 25%; in the experiment on BXPC-3, 11%.

For the molecule `CC(C)C[C@@H]1NC(=O)[C@H](C(C)C)NC(=O)[C@H](CCCCNC(=O)OCc2ccccc2)NC(=O)[C@H](CC(C)C)N(C)C(=O)[C@H](Cc2ccccc2)NC1=O` (cyclo(F[NMeL]K(Cbz)VL)), the entries for the “growth inhibition (GI)” value (in experiment [1]; in the experiment with BXPC-3) were 36% and 35%, respectively.

`CC(C)C[C@@H]1NC(=O)[C@H](C(C)C)NC(=O)[C@H](CCCCN)NC(=O)[C@H](CC(C)C)N(C)C(=O)[C@H](Cc2ccccc2)NC1=O` (cyclo(F[NMeL]KVL)): the figures for the “growth inhibition (GI)” value (in experiment [1]; with BXPC-3) were 9% and 11%, respectively.

As to `CC(C)C[C@@H]1NC(=O)[C@H](C(C)C)N(C)C(=O)[C@H](CC(C)C)NC(=O)[C@H](CC(C)C)N(C)C(=O)[C@H](Cc2ccccc2)NC1=O` (cyclo(F[NMeL]L[NMeV]L)), the “growth inhibition (GI)” value (in experiment [1]; in the experiment on BXPC-3) was 0% each time.

Regarding `CC(C)C[C@@H]1NC(=O)[C@H](CC(C)C)N(C)C(=O)[C@H](Cc2ccccc2)NC(=O)[C@H](CC(C)C)N(C)C(=O)[C@H](C(C)C)N(C)C1=O` (cyclo(F[NMeL]L[NMeV][NMeL])), the “growth inhibition (GI)” value (in experiment [1]; in the experiment with BXPC-3) was 0% in each case.

Regarding `CC(C)C[C@@H]1NC(=O)CN(C)C(=O)[C@H](Cc2ccccc2)NC(=O)[C@H](C(C)C)NC(=O)[C@@H](C(C)C)NC1=O` (cyclo(F[Sar]L[dV]V)), the “growth inhibition (GI)” value came to 0% in experiment [1] and 22% in the experiment on BXPC-3.

Take `CC(C)C[C@@H]1NC(=O)[C@H](C(C)C)NC(=O)[C@H](CC(C)C)N(C)C(=O)[C@@H](CC(C)C)NC(=O)[C@H](Cc2ccccc2)NC1=O` (cyclo(F[dL][NMeL]VL)): the results for the “growth inhibition (GI)” value (in experiment [1]; with BXPC-3) were 25% and 71%, respectively.

On to `CC(C)C[C@@H]1NC(=O)[C@@H](Cc2ccccc2)NC(=O)[C@@H](CC(C)C)NC(=O)[C@@H](C(C)C)NC(=O)[C@H](CCCCNC(=O)OCc2ccccc2)NC1=O` (cyclo(K(Cbz)[dV][dL][dF]L)), for which the “growth inhibition (GI)” value in experiment [1] came out at 12%; with BXPC-3, 38%.

As to `CC(C)C[C@@H]1NC(=O)[C@@H](Cc2ccccc2)NC(=O)[C@@H](CC(C)C)NC(=O)[C@@H](C(C)C)NC(=O)[C@H](CCCCN)NC1=O` (cyclo(K[dV][dL][dF]L)), the “growth inhibition (GI)” value in experiment [1] is given as 0%; with BXPC-3 it was 28%.

For `CC(C)C[C@@H]1NC(=O)[C@H](CC(C)C)NC(=O)[C@@H]2Cc3ccccc3CN2C(=O)[C@H](CC(C)C)NC(=O)[C@H](C(C)C)NC1=O` (cyclo(LLVL[Tic])), the “growth inhibition (GI)” value in experiment [1] worked out at 35%; in the experiment on BXPC-3 it was 54%.

As for `CC(C)C[C@@H]1NC(=O)[C@H](CC(C)C)NC(=O)[C@@H](Cc2c[nH]c3ccccc23)NC(=O)[C@H](CC(C)C)NC(=O)[C@H](C(C)C)NC1=O` (cyclo(LLVL[dW])), the “growth inhibition (GI)” value in experiment [1] stood at 18%; in the experiment with BXPC-3, 30%.
